Experimental data from ChEMBL document CHEMBL1671831, “TSPO 18 kDa (PBR) Targeted Photosensitizers for Cancer Imaging (PET) and PDT” (ACS Med Chem Lett, 2011).
Each block holds one compound with its values, some of them ahead of it. Active and inactive are the calls of the source. The calls are words filed in the database; no cut-off is given here.

Tests used:
MDA-MB-231 [1] = assay: Antitumor activity against human MDA-MB-231 cells xenografted in SCID mouse assessed as tumor free mouse at 5 umol/kg measured on day 60; assay type: functional
MDA-MB-231 [2] = assay: Cellular uptake in human MDA-MB-231 cells at 0.1 uM by fluorescence spectroscopy; assay type: ADME, cell-based; conditions: mda-mb-231, 0.1 µM
Procedure, shortened: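 MDA-MB-231 cells. Uptake measured by fluorescence spectroscopy with excitation at 412 nm and emission scanned from 550 to 750 nm (maximum at 678 nm). Conjugate uptake compared with and without the TSPO ligand PK 11195 analogue.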

Translocator protein [3] = molecular target: T1, Translocator protein (Homo sapiens, UniProt P30536); assay: Binding affinity to PBR
T1 sequence (P30536 whole entry): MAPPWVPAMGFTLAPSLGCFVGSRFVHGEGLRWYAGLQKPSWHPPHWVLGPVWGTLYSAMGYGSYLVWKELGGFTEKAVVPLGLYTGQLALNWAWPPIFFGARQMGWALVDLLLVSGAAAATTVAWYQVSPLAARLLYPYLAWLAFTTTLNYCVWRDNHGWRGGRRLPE

MDA-MB-231 [4] = assay: Drug level in human MDA-MB-231 cells xenografted in SCID mouse after 24 hrs by microPET analysis; assay type: functional, cell-based
Procedure, shortened: (§1)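 Scid mice bearing MDA-231 tumours given the 124I-labelled conjugate at 50 μCi (about 40 ng) per mouse. MicroPET coronal emission imaging at 24, 48, 72 and 96 h after injection, plus biodistribution with three mice per group. Mean with standard deviation.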

Translocator protein [5] = molecular target: T1, Translocator protein; assay: Displacement of [3H]-PK11195 from PBR after 1 hr by scintillation counting
MDA-MB-231 [6] = assay: Drug level in human MDA-MB-231 cells xenografted in SCID mouse after 48 to 96 hrs by microPET analysis; assay type: functional, cell-based; conditions: tested as the 124I-labelled form; procedure, shortened: as §1
Brain = assay: Drug level in […] cells xenografted BALB/c mouse brain after 24 hrs by microPET analysis; assay type: ADME, cell-based; conditions: in vivo
Procedure, shortened: (§2)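 Balb/c mice bearing EMT6 tumours given the 124I-labelled agent. Uptake in organs and tumour taken by biodistribution 24 h after injection, with microPET coronal emission imaging. Mean with standard deviation.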

Heart = assay: Drug level in […] cells xenografted BALB/c mouse heart after 24 hrs by microPET analysis; assay type: ADME, cell-based; conditions: in vivo; procedure, shortened: as §2
Stomach = assay: Drug level in […] cells xenografted BALB/c mouse stomach after 24 hrs by microPET analysis; assay type: ADME, cell-based; conditions: in vivo; procedure, shortened: as §2
Lung = assay: Drug level in […] cells xenografted BALB/c mouse lungs after 24 hrs by microPET analysis; assay type: ADME, cell-based; conditions: in vivo; procedure, shortened: as §2
Kidney = assay: Drug level in […] cells xenografted BALB/c mouse kidney after 24 hrs by microPET analysis; assay type: ADME, cell-based; conditions: in vivo; procedure, shortened: as §2
[7] = Drug level in […] cells xenografted BALB/c mouse gut after 24 hrs by microPET analysis; assay type: ADME, cell-based; conditions: in vivo; procedure, shortened: as §2
Blood = assay: Drug level in […] cells xenografted BALB/c mouse blood after 24 hrs by microPET analysis; assay type: ADME, cell-based; conditions: in vivo; procedure, shortened: as §2
Muscle tissue = assay: Drug level in […] cells xenografted BALB/c mouse muscle after 24 hrs by microPET analysis; assay type: ADME, cell-based; conditions: in vivo; procedure, shortened: as §2
Spleen = assay: Drug level in […] cells xenografted BALB/c mouse spleen after 24 hrs by microPET analysis; assay type: ADME, cell-based; conditions: in vivo; procedure, shortened: as §2
Liver = assay: Drug level in […] cells xenografted BALB/c mouse liver after 24 hrs by microPET analysis; assay type: ADME, cell-based; conditions: in vivo; procedure, shortened: as §2
[8] = Drug level in human U87 cells xenografted in BALB/c mouse after 24 hrs […]; assay type: ADME, cell-based, U-87MG ATCC; conditions: in vivo, in the assay text read “nude mouse” for “BALB/c mouse”
Procedure, shortened: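 Nude mice bearing U87 tumours given the 124I-labelled agent. Tumour and organ uptake taken by biodistribution 24 h after injection. Mean with standard deviation.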

- Drug uptake (MDA-MB-231 [2]): Active
- Kd (Translocator protein [3]): 40 nM
- IC50 (Translocator protein [5]): 310 nM
SMILES: C=Cc1c(C)c2cc3nc(c4c5[nH]c(cc6nc(cc1[nH]2)C(C)=C6CC)c(C)c5C(=O)C4)[C@@H](CCC(=O)NCCCCCCNC(=O)c1cc2ccccc2c(-c2ccccc2I)n1)[C@@H]3C
- Activity (MDA-MB-231 [1]): 20%
- Drug uptake (MDA-MB-231 [4]): Active

SMILES: CCCCCCOC(C)c1c(C)c2cc3nc(c4c5[nH]c(cc6nc(cc1[nH]2)C(C)=C6CC)c(C)c5C(=O)C4)[C@@H](CCC(=O)NCCCCCCNC(=O)c1cc2ccccc2c(-c2ccccc2I)n1)[C@@H]3C (stereo partly specified)
- Drug uptake (MDA-MB-231 [6]): Active
- Drug uptake (MDA-MB-231 [4]): Active

- IC50 (Translocator protein [5]): 5600 nM
SMILES: C=Cc1c(C)c2cc3nc(c4c5[nH]c(cc6nc(cc1[nH]2)C(C)=C6CC)c(C)c5C(=O)C4)[C@@H](CCC(=O)NCCN)[C@@H]3C

- Drug uptake (Brain): Not Active
- Drug uptake (Heart): Not Active
- Drug uptake (Stomach): Not Active
- Drug uptake (Lung): Not Active
- Drug uptake (Kidney): Not Active
- Drug uptake [7]: Not Active
- Drug uptake (Blood): Not Active
- Drug uptake (Muscle tissue): Not Active
- Drug uptake (Spleen): Not Active
- IC50 (Translocator protein [5]): 620 nM
- Drug uptake (Liver): Not Active
SMILES: CCC(C)N(C)C(=O)c1cc2ccccc2c(-c2ccccc2I)n1 (stereo unspecified)

- IC50 (Translocator protein [5]): 210 nM
SMILES: C=Cc1c(C)c2cc3nc(c4c5[nH]c(cc6nc(cc1[nH]2)C(C)=C6CC)c(C)c5C(=O)C4)[C@@H](CCC(=O)N(C)CCCCCCN(C)C(=O)c1cc2ccccc2c(-c2ccccc2I)n1)[C@@H]3C

- Drug uptake (MDA-MB-231 [2]): Active
- IC50 (Translocator protein [5]): 25000 nM
SMILES: C=Cc1c(C)c2cc3nc(c4c5[nH]c(cc6nc(cc1[nH]2)C(C)=C6CC)c(C)c5C(=O)C4)[C@@H](CCC(=O)NCCCCCCN)[C@@H]3C
- Activity (MDA-MB-231 [1]): 0%

- IC50 (Translocator protein [5]): 2200 nM
SMILES: C=Cc1c(C)c2cc3nc(c4c5[nH]c(cc6nc(cc1[nH]2)C(C)=C6CC)c(C)c5C(=O)C4)[C@@H](CCC(=O)NCCNC(=O)c1cc2ccccc2c(-c2ccccc2I)n1)[C@@H]3C

- IC50 (Translocator protein [5]): 1000 nM
SMILES: C=Cc1c(C)c2cc3nc(c4c5[nH]c(cc6nc(cc1[nH]2)C(C)=C6CC)c(C)c5C(=O)C4)[C@@H](CCC(=O)N(C)CCN(C)C(=O)c1cc2ccccc2c(-c2ccccc2I)n1)[C@@H]3C

- Drug uptake [8]: Not Active
SMILES: CCC(C)N(C)C(=O)c1cc2ccccc2c(-c2ccccc2[124I])n1 (stereo unspecified)
